≈ marks a conversion by molar mass, not a printed value.
Experiments:
[1] = system: MV4-11; test: Cytotoxicity against human MV4-11 cells incubated for 72 hrs by MTT assay; format: functional, cell-based; details: MV4-11, 72 h
Procedure, shortened: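 Leukemia cells were grown with 10% FBS at 37 °C in 5% CO₂; MV4-11 was kept in IMDM. Cells were seeded at 1–4 × 10⁴ per well, and an equal volume of medium containing increasing inhibitor concentrations was added. MTT was added for 2–4 h, formazan was dissolved in DMSO, and OD was read at 570 nm to derive IC50.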

[2] = Solubility in MeOH solution; format: physicochemical
[3] = Solubility in EtOH solution; format: physicochemical

| solubility [2] | solubility [3] | SMILES | IC50 [1] |
| --- | --- | --- | --- |
| – | – | CC(C)(C)c1cc(NC(=O)Nc2ccc(-c3cn4cccnc4n3)cc2)no1 | 171 nM |
| – | – | C#Cc1ccc2nc(-c3ccc(NC(=O)Nc4cc(C(C)(C)C)on4)cc3)cn2c1 | 8.62 nM |
| – | – | CC(C)(C)c1cc(NC(=O)Nc2ccc(-c3cn4ncccc4n3)cc2)no1 | 59 nM |
| – | – | CC(C)(C)c1cc(NC(=O)Nc2ccc(-c3cn4cc(F)ccc4n3)cc2)no1 | 20.9 nM |
| – | – | CC(C)(C)c1cc(NC(=O)Nc2ccc(-c3cn4cc(Cl)ccc4n3)cc2)no1 | 24.8 nM |
| – | – | CC(C)(C)c1cc(NC(=O)Nc2ccc(-c3cn4cccc(C(F)(F)F)c4n3)cc2)no1 | > 900 nM |
| – | – | CC(C)(C)c1cc(NC(=O)Nc2ccc(-c3cc4ccccc4o3)cc2)no1 | 195 nM |
| – | – | CC(C)(C)c1cc(NC(=O)Nc2ccc(-c3cn4cc(C5CC5)ccc4n3)cc2)no1 | 15.8 nM |
| 5280 µg/mL (≈ 14.1 mM) | 4070 µg/mL (≈ 10.8 mM) | CC(C)(C)c1cc(NC(=O)Nc2ccc(-c3cn4ccccc4n3)cc2)no1 | 3.09 nM |
| – | – | CC(=O)Oc1ccn2cc(-c3ccc(NC(=O)Nc4cc(C(C)(C)C)on4)cc3)nc2c1 | 29.4 nM |
| – | – | CC(C)(C)c1cc(NC(=O)Nc2ccc(-c3cn4cc(I)ccc4n3)cc2)no1 | 98.5 nM |
| – | – | CC(C)(C)c1cc(NC(=O)Nc2ccc(-c3cn4cc(Br)ccc4n3)cc2)no1 | 44.5 nM |
| – | – | CCOc1ccn2cc(-c3ccc(NC(=O)Nc4cc(C(C)(C)C)on4)cc3)nc2c1 | 11.6 nM |
| – | – | CC(C)(C)c1cc(NC(=O)Nc2ccc(-c3cn4cccc(F)c4n3)cc2)no1 | 12.2 nM |

From ChEMBL document CHEMBL3593173, “Discovery of novel N-(5-(tert-butyl)isoxazol-3-yl)-N'-phenylurea analogs as potent FLT3 inhibitors and evaluation of their activity against acute myeloid leukemia in vitro and in vivo” (Bioorg Med Chem, 2015)
